We go through three compounds from ChEMBL document CHEMBL1781963, “Discovery of novel hepatoselective HMG-CoA reductase inhibitors for treating hypercholesterolemia: a bench-to-bedside case study on tissue selective drug distribution” (Bioorg Med Chem Lett, 2011).

In data set [1] the test system is Homo sapiens. In words: Inhibition of HMG-CoA reductase in human assessed as decrease in AUC (0 to 24 hrs) of mevalonate level in plasma at 240 mg administered as single dose relative to control. Format: functional.
Data set [2] has as its system Plasma. In words: fCmax in human plasma at 3 mg administered as single dose. Format: ADME, cell-free. A digest of the protocol:
(§1)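 Phase 1 single ascending oral dose in healthy volunteers, with N per dose group. Total plasma Cmax and AUC(0-∞) were measured. Free-drug exposures were derived from these using plasma protein binding (human plasma fu measured at 0.5 μg/mL).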

In data set [3] the test system is Homo sapiens. In words: Inhibition of HMG-CoA reductase in human assessed as decrease in AUC (0 to 24 hrs) of mevalonate level in plasma at 320 mg administered as single dose relative to control. In kind it is organism-based. The note with it: in vivo.
For another data set, the system named is Hepatocyte. Briefly: Inhibition of cholesterol synthesis in rat hepatocytes assessed as reduction of [14C]-cholesterol level using [14C]-acetic acid preincubated for 4 hrs before addition of [14C]-acetic acid by liquid scintillation counting. In kind it is functional, cell-based. In a few lines:
(§2)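 Cholesterol synthesis inhibition measured in rat hepatocytes and rat myocyte cell line, giving IC50 for each. Mean ± SEM of n ≥ 2 independent determinations.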

Data set [4] can be described thus: AUC (0 to infinity) in human plasma at 10 mg administered as single dose. In kind it is ADME, cell-free. Also on record: dose 10 mg, time infinity. In a few lines: (§3)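 Phase 1 single ascending oral dose in healthy volunteers, about 5–6 subjects per dose. Total plasma drug Cmax and AUC(0-∞) were measured. Free-drug exposures were derived using plasma protein binding.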

For data set [5], the system named is Homo sapiens. In words: Inhibition of HMG-CoA reductase in human assessed as decrease in AUC (0 to 72 hrs) of mevalonate level in plasma at 10 mg administered as single dose relative to control. Format: functional.
A further data set has as its system Syrian golden hamster. Briefly: Inhibition of cholesterol synthesis in golden syrian hamster assessed as reduction of [14C]-cholesterol level at 10 mg/kg, po followed by 3 hrs after treated with 80 uCi, ip of [14C]-sodium acetate measured after 5 hrs by liquid scintillation counting relative to control. The note with it: Mesocricetus auratus. In kind it is functional. In a few lines: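 Separate hamster groups dosed po at 10 mg/kg at t = 0 h. 14C sodium acetate ip at t = 3 h, blood 14C cholesterol at t = 5 h. Percent change vs untreated controls, n = 8/group.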

Data set [6] in a line: AUC (0 to infinity) in human plasma at 320 mg administered as single dose. In kind it is ADME, cell-free. Also on record: dose 320 mg, time infinity. A digest of the protocol:
as §3

In data set [7] the test system is Homo sapiens. In words: Inhibition of HMG-CoA reductase in human assessed as decrease in AUC (0 to 72 hrs) of mevalonate level in plasma at 240 mg administered as single dose relative to control. Format: functional.
The next data set deals with L6. In words: Inhibition of cholesterol synthesis in rat L6 cells assessed as reduction of [14C]-cholesterol level using [14C]-acetic acid preincubated for 3 hrs before addition of [14C]-acetic acid by scintillation counting. In kind it is functional, cell-based. A digest of the protocol:
as §2

The test system of data set [8] is Plasma. In words: fAUC (0 to infinity) in human plasma at 320 mg administered as single dose. Format: ADME, cell-free. A digest of the protocol: as §1
Data set [9] can be described thus: Cmax in human plasma at 240 mg administered as single dose. Format: ADME, organism-based. Also on record: dose 240 mg. A digest of the protocol:
as §3

Data set [10] concerns Plasma. Briefly: fCmax in human plasma at 10 mg administered as single dose. Format: ADME, cell-free. A digest of the protocol: as §1
Data set [11] has as its system Plasma. Briefly: fCmax in human plasma at 240 mg administered as single dose. In kind it is ADME, cell-free. In a few lines: as §1
The nature of data set [12]: Terminal half life in human plasma at 320 mg administered as single dose. Format: ADME, cell-free. Particulars: read-out: beta t1/2 (converted).
Data set [13] can be described thus: Cmax in human plasma at 320 mg administered as single dose. In kind it is ADME, organism-based. Details: dose 320 mg. In a few lines: as §3
Data set [14] in a line: Terminal half life in human plasma at 120 mg administered as single dose. Format: ADME, cell-free. The note with it: read-out: beta t1/2 (converted).
Data set [15] relates to Homo sapiens. In words: Inhibition of HMG-CoA reductase in human assessed as decrease in AUC (0 to 72 hrs) of mevalonate level in plasma at 120 mg administered as single dose relative to control. In kind it is functional.
Data set [16] deals with Plasma. In words: fAUC (0 to infinity) in human plasma at 120 mg administered as single dose. Format: ADME, cell-free. A digest of the protocol: as §1
Data set [17] concerns Homo sapiens. In words: Inhibition of HMG-CoA reductase in human assessed as decrease in AUC (0 to 24 hrs) of mevalonate level in plasma at 10 mg administered as single dose relative to control. Format: functional.
Data set [18] is described as follows: Cmax in human plasma at 3 mg administered as single dose. Format: ADME, organism-based. Also on record: dose 3 mg. A digest of the protocol:
as §3

The subject of data set [19] is Plasma. Briefly: fCmax in human plasma at 5 mg administered as single dose. Format: ADME, cell-free. A digest of the protocol: as §1
For data set [20], the system named is Plasma. In words: fCmax in human plasma at 20 mg administered as single dose. Format: ADME, cell-free. In a few lines: as §1
Data set [21] in a line: Cmax in human plasma at 5 mg administered as single dose. Details: dose 5 mg. Format: ADME, organism-based. In a few lines: as §3
Data set [22] can be described thus: Terminal half life in human plasma at 5 mg administered as single dose. Particulars: read-out: beta t1/2 (converted). Format: ADME, cell-free.
A further data set relates to Liver. Briefly: Ratio of fAUC (0 to 24 hrs) in liver to plasma in Sprague-Dawley rat at 25 mg/kg, po. Format: ADME, organism-based. Also on record: dose 25 mg/kg, route oral. Particulars: other tissue. A digest of the protocol: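 Sprague-Dawley rats given a single oral dose (10 or 25 mg/kg). Free drug measured in liver and plasma at 0, 0.5, 1, 2, 3, 4, 7 and 24 h, n = 3/time point.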

In data set [23] the test system is Homo sapiens. In words: Inhibition of HMG-CoA reductase in human assessed as decrease in AUC (0 to 72 hrs) of mevalonate level in plasma at 1 mg administered as single dose relative to control. Format: functional.
A short description of data set [24]: AUC (0 to infinity) in human plasma at 20 mg administered as single dose. Format: ADME, cell-free. Also on record: dose 20 mg, time infinity. In a few lines:
as §3

For data set [25], the system named is Homo sapiens. In words: Inhibition of HMG-CoA reductase in human assessed as decrease in AUC (0 to 72 hrs) of mevalonate level in plasma at 20 mg administered as single dose relative to control. In kind it is functional.
Data set [26] relates to Homo sapiens. In words: Inhibition of HMG-CoA reductase in human assessed as decrease in AUC (0 to 72 hrs) of mevalonate level in plasma at 5 mg administered as single dose relative to control. Format: functional.
A short description of data set [27]: Terminal half life in human plasma at 80 mg administered as single dose. Format: ADME, cell-free. The note with it: read-out: beta t1/2 (converted).
Data set [28] in a line: Cmax in human plasma at 160 mg administered as single dose. Format: ADME, organism-based. Also on record: dose 160 mg. In a few lines:
as §3

The subject of data set [29] is Plasma. In words: fCmax in human plasma at 80 mg administered as single dose. In kind it is ADME, cell-free. In a few lines:
as §1

Data set [30] relates to Plasma. Briefly: fAUC (0 to infinity) in human plasma at 1 mg administered as single dose. Format: ADME, cell-free.
Data set [31] is described as follows: AUC (0 to infinity) in human plasma at 80 mg administered as single dose. In kind it is ADME, cell-free. Also on record: dose 80 mg, time infinity. In a few lines: as §3
The nature of data set [32]: Cmax in human plasma at 20 mg administered as single dose. In kind it is ADME, organism-based. Also on record: dose 20 mg. A digest of the protocol:
as §3

The test system of data set [33] is Homo sapiens. Briefly: Inhibition of HMG-CoA reductase in human assessed as decrease in AUC (0 to 72 hrs) of mevalonate level in plasma at 80 mg administered as single dose relative to control. In kind it is functional.
Data set [34] deals with Homo sapiens. In words: Inhibition of HMG-CoA reductase in human assessed as decrease in AUC (0 to 24 hrs) of mevalonate level in plasma at 1 mg administered as single dose relative to control. Format: functional.
Data set [35] in a line: Terminal half life in human plasma at 20 mg administered as single dose. The note with it: read-out: beta t1/2 (converted). Format: ADME, cell-free.
A short description of data set [36]: Cmax in human plasma at 80 mg administered as single dose. Format: ADME, organism-based. Also on record: dose 80 mg. A digest of the protocol:
as §3

Data set [37] can be described thus: Terminal half life in human plasma at 160 mg administered as single dose. Format: ADME, cell-free. The note with it: read-out: beta t1/2 (converted).
Data set [38] deals with Homo sapiens. In words: Inhibition of HMG-CoA reductase in human assessed as decrease in AUC (0 to 24 hrs) of mevalonate level in plasma at 10 mg administered qd for 14 days relative to control. In kind it is functional.
A short description of data set [39]: Cmax in human plasma at 10 mg administered qd for 14 days. In kind it is ADME, organism-based. Details: dose 10 mg.

Each structure is given as a SMILES string.

A word on the IC50: it is the concentration that gives 50% inhibition. By AUC(0-inf) is commonly meant total exposure, with the tail of the curve extrapolated. A lower AUC(0-inf) goes with low exposure. By inhibition in vivo is commonly meant the drop in the measured response relative to a control, in per cent. As a reminder, the Cmax is the highest concentration seen after dosing. For the compound `O=C([O-])C[C@H](O)C[C@H](O)CCn1c(-c2ccc(F)cc2)nc(C(=O)NCc2cccc(F)c2)c1C1CC1.[Na+]`, the “inhibition (INH)” value in the data set on Homo sapiens [1] is on record as -56%; with Homo sapiens [3], -61%; in the data set on Homo sapiens [5], -13%; with Homo sapiens [7] it was -30%; in the data set on Homo sapiens [15], -17%; in the data set with Homo sapiens [17], -25%. Moreover, the results for the fCmax in the data set on Plasma [2], in the data set with Plasma [10] and with Plasma [11] were 0.016 ng/mL, 0.1 ng/mL and 2.69 ng/mL, respectively. For the same compound, the IC50 with Hepatocyte is 0.1 nM; with L6, 444 nM. For the same compound, the AUC(0-inf) in [4] stood at 2.71 ng·h/mL; in data set [6], 36 ng·h/mL. Further, in the data set with Syrian golden hamster, the inhibition in vivo at 10 mg/kg is -43%. Besides, the fAUC with Plasma [8] is 10.4 ng·h/mL; in the data set with Plasma [16], 3.63 ng·h/mL. Moreover, the Cmax was determined as 9.27 ng/mL in data set [9], 44.1 ng/mL in [13] and 0.0552 ng/mL in data set [18]. The figures for the half-life in [12] and in [14] were 7.36 h and 3.07 h, respectively.

As to `Cc1ccc(CNC(=O)c2nn(-c3ccc(F)cc3)c(CC[C@@H](O)C[C@@H](O)CC(=O)O)c2C(C)C)cc1`, the fCmax amounted to 10 ng/mL in the data set with Plasma [19], 37.7 ng/mL in the data set on Plasma [20] and 228 ng/mL in the data set with Plasma [29]. In addition, the Cmax is 196 ng/mL in data set [21], 6810 ng/mL in data set [28], 740 ng/mL in [32] and 4480 ng/mL in data set [36]. Moreover, the half-life in [22] is 4.54 h; in data set [27] it was 6.28 h; in data set [35], 5.27 h; in data set [37], 8.87 h. For the same compound, in the data set with Liver, the Ratio was found to be 128. The “inhibition (INH)” value with Homo sapiens [23] was -8%; with Homo sapiens [25], -17%; with Homo sapiens [26], 3%; in the data set with Homo sapiens [33], -29%; in the data set on Homo sapiens [34], -16%. Moreover, the results for the AUC(0-inf) in [24] and in [31] were 1930 ng·h/mL and 11800 ng·h/mL, respectively. In addition, the fAUC with Plasma [30] stood at 4 ng·h/mL.

For `CC(C)c1nc(N(C)S(C)(=O)=O)nc(-c2ccc(F)cc2)c1/C=C/[C@@H](O)C[C@@H](O)CC(=O)O` [ROSUVASTATIN], the “inhibition (INH)” value with Homo sapiens [38] was 29.9%. This compound also had a Cmax in data set [39] of 4.58 ng/mL.
